Test results from ChEMBL document CHEMBL1136850, “Neuroprotective activity and evaluation of Hsp90 inhibitors in an immortalized neuronal cell line” (Bioorg Med Chem, 2009).
Calls of active or inactive are those of the source. The rule behind the calls is not given here.

Legend:
SH-SY5Y [1] = test: Neuroprotection against beta-amyloid peptide 1-42-induced toxicity in human SH-SY5Y cells assessed as lactate dehydrogenase release; format: functional, cell-based
Method in brief: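 Proliferating SH-SY5Y cells were grown in DMEM with 10% FBS at 37°C in 5% CO2, then seeded into 96-well plates. Drug or DMSO was given 2 h before 10 μM Aβ in serum-free DMEM for 48 h. LDH released into the cleared medium was read kinetically as NADH oxidation (50 mM phosphate pH 7.4, 1 mM pyruvate, 0.2 mM NADH; […], 5 min, 25°C). Aβ alone was set as 100% cell death. Mean ± S.E.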

SH-SY5Y [2] = test: Toxicity in retinoic acid-differentiated human SH-SY5Y cells assessed as effect on cell morphology at 10 uM after 24 hrs by trypan blue exclusion method; format: cell-based
Method in brief: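 Retinoic acid-differentiated SH-SY5Y cells (10 μM RA, 7 days) were exposed to 10 μM drug or DMSO without Aβ for 24 h. Neurite morphology was examined by phase-contrast microscopy. Viability was counted by 0.04% trypan blue exclusion.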

SH-SY5Y [3] = test: Neuroprotection against beta-amyloid peptide 1-42-induced toxicity in retinoic acid-differentiated human SH-SY5Y cells assessed as lactate dehydrogenase release; format: functional, cell-based
Method in brief: (§1)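 SH-SY5Y cells were differentiated for 7 days with 10 μM retinoic acid until they stopped proliferating and grew neurites. Drug was added 2 h before 10 μM Aβ in serum-free DMEM for 48 h. Released LDH was measured by NADH oxidation (pyruvate 1 mM, NADH 0.2 mM, pH 7.4; […] over 5 min at 25°C). Protection is expressed against Aβ alone, taken as 100% death.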

SH-SY5Y [4] = test: Neuroprotection against beta-amyloid peptide 1-42-induced toxicity in retinoic acid-differentiated human SH-SY5Y cells assessed as lactate dehydrogenase release at 10 nM; format: functional, cell-based; method in brief: as §1
SH-SY5Y [5] = test: Neuroprotection against beta-amyloid peptide 1-42-induced toxicity in retinoic acid-differentiated human SH-SY5Y cells assessed as lactate dehydrogenase release at 1 uM; format: functional; method in brief: as §1
SH-SY5Y [6] = test: Toxicity in human SH-SY5Y cells at 10 uM by trypan blue exclusion method; format: cell-based

SMILES	EC50 (SH-SY5Y [1])	Activity (SH-SY5Y [2])	Activity (SH-SY5Y [3])	Activity (SH-SY5Y [4])	Activity (SH-SY5Y [5])	AC50 (SH-SY5Y [6])
CO[C@@H]1[C@@H](O)[C@@H](O)[C@H](Oc2ccc3cc(NC(C)=O)c(=O)oc3c2)OC1(C)C	4.85 nM	Non-toxic				
COC1=C2C[C@@H](C)C[C@H](OC)[C@H](O)[C@@H](C)/C=C(\C)[C@H](OC(N)=O)[C@@H](OC)/C=C\C=C(/C)C(=O)NC(=CC1=O)C2=O [GELDANAMYCIN]	42.7 nM	Toxic	inactive	Active		
CO[C@@H]1[C@@H](OC(N)=O)[C@@H](O)[C@H](Oc2ccc3c(O)c(NC(=O)c4ccc(O)c(CC=C(C)C)c4)c(=O)oc3c2C)OC1(C)C [NOVOBIOCIN]	48.4 nM	Toxic	Active	Active		
CO[C@@H]1[C@@H](O)[C@@H](O)[C@H](Oc2ccc3cc(NC(C)=O)c(=O)oc3c2C)OC1(C)C	1.49 nM	Non-toxic			70%	Non-toxic
O=C(O[C@@H]1Cc2c(O)cc(O)cc2O[C@@H]1c1cc(O)c(O)c(O)c1)c1cc(O)c(O)c(O)c1 [EPIGALOCATECHIN GALLATE]	39.9 nM					
CC(=O)O[C@@H]1C[C@H]2C(C)(C)C(=O)C=C[C@]2(C)[C@H]2CC[C@@]3(C)[C@H](c4ccoc4)OC(=O)[C@H]4O[C@]43[C@@]21C [GEDUNIN]	39 nM					
CC1=C(O)C(=O)C=C2C1=CC=C1[C@@]2(C)CC[C@@]2(C)[C@@H]3C[C@](C)(C(=O)O)CC[C@]3(C)CC[C@]12C [CELASTROL]	37.6 nM					
O=C(O)/C=C/c1nn(Cc2ccc(Cl)cc2Cl)c2cc(C(F)(F)F)ccc12			inactive			
CO[C@@H]1[C@@H](O)[C@@H](O)[C@H](Oc2ccc3cc(NC(=O)CCCCCCC(=O)Nc4cc5ccc(O[C@@H]6OC(C)(C)[C@H](OC)[C@@H](O)[C@H]6O)c(C)c5oc4=O)c(=O)oc3c2C)OC1(C)C	4.48 nM	Non-toxic				Non-toxic
